Test: Drug excretion in healthy human urine assessed as unchanged drug at 50 mg, po administered as single dose by high-pressure liquid chromatography-tandem mass spectrometry/mass spectrometry method
Format: ADME, organism-based
Settings: read-out: Drug uptake
Outline: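 Urine was collected by weight after one oral dose of BILR 355 in PEG solution in fasted healthy males. Intervals were predose blank, 0-6, 6-24 and 24-72 h, with the bladder voided before each. Aliquots were stored at −20°C and assayed by LC-MS/MS. fe = amount of unchanged drug excreted (Ae) as a percentage of the administered dose.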

With `CCN1c2ncc(CCOc3cc[n+]([O-])c4ccccc34)cc2C(=O)N(C)c2cccnc21` [BILR 355] the dose excreted was 0.485%.

Source: ChEMBL document CHEMBL1629563, “Pharmacokinetic and safety evaluation of BILR 355, a second-generation nonnucleoside reverse transcriptase inhibitor, in healthy volunteers” (Antimicrob Agents Chemother, 2008)
